Measured values from ChEMBL document CHEMBL1129929, “Analogues of methotrexate in rheumatoid arthritis. 1. Effects of 10-deazaaminopterin analogues on type II collagen-induced arthritis in mice” (J Med Chem, 1997).
pIC50: −log10 of the molar value. One block for each compound: values may come before it.

Key:
[1] = test system: Mus musculus; experiment: Tested for antiinflammatory activity on mouse type II collagen arthritis as Paw swelling* of all animals in each group on day 44 at intraperitoneal dose of 12 mg/kg; d means 3 animals died; assay type: functional, organism-based; set-up: dose 12 mg/kg
Outline: (§1)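 DBA/1 mice immunized with bovine type II collagen (Courtenay method, modified), antigen booster at day 21. Compounds given ip from 2 days before the first collagen challenge, then every 2 days. Hind paw dimensions (mm) measured for both limbs of all animals, expressed as mean ± SD. Eight mice per dose; untreated controls pooled from four experiments (48 animals).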

[2] = test system: Mus musculus; experiment: Tested for antiinflammatory activity on mouse type II collagen arthritis as Paw swelling* of all animals in each group on day 37 at intraperitoneal dose of 12 mg/kg; assay type: functional; outline: as §1
[3] = test system: Mus musculus; experiment: Incidence of disease(mouse type II collagen arthritis) was scored as the percentage of animals within each experimental group that exhibited joint or limb inflammation on day 44 at intraperitoneal of dose 12 mg/kg; d means 3 animals died; assay type: functional, organism-based; set-up: dose 12 mg/kg; settings: at 12 mg/kg
Outline: (§2)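 DBA/1 mice were immunized with bovine type II collagen (modified Courtenay method), with a collagen booster on day 21. Compounds were given ip starting 2 days before the first collagen challenge and every 2 days thereafter. Incidence was the percentage of animals per group with joint or limb inflammation, scored on days 23, 30, 37 and 44.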

[4] = test system: Mus musculus; experiment: Incidence of disease(mouse type II collagen arthritis) was scored as the percentage of animals within each experimental group that exhibited joint or limb inflammation on day 37 at intraperitoneal of dose 12 mg/kg (1 animal died); assay type: functional
Outline: (§3)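 DBA/1 mice immunised with bovine type II collagen, booster at day 21 (modified Courtenay model). Compound given intraperitoneally from 2 days before the first collagen challenge, then every 2 days. Incidence is the percentage of animals per group showing joint or limb inflammation, scored visually on days 23, 30, 37 and 44.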

[5] = test system: Mus musculus; experiment: Incidence of disease(mouse type II collagen arthritis) was scored as the percentage of animals within each experimental group that exhibited joint or limb inflammation on day 23 at intraperitoneal dose of 12 mg/kg (1 animal died); assay type: functional; outline: as §3
[6] = test system: Mus musculus; experiment: Tested for antiinflammatory activity on mouse type II collagen arthritis as Paw swelling* of all animals in each group on day 23 at intraperitoneal dose of 12 mg/kg; assay type: functional; outline: as §1
[7] = test system: Mus musculus; experiment: Incidence of disease(mouse type II collagen arthritis) was scored as the percentage of animals within each experimental group that exhibited joint or limb inflammation on day 30 at intraperitoneal of dose 12 mg/kg (1 animal died); assay type: functional; outline: as §3
[8] = test system: Mus musculus; experiment: Tested for antiinflammatory activity on mouse type II collagen arthritis as Paw swelling* of all animals in each group on day 30 at intraperitoneal dose of 12 mg/kg; assay type: functional; outline: as §1
[9] = test system: Mus musculus; experiment: Tested for antiinflammatory activity on mouse type II collagen arthritis as Paw swelling* of all animals in each group on day 30 at intraperitoneal dose of 10 mg/kg; assay type: functional; outline: as §1
[10] = test system: Mus musculus; experiment: Tested for antiinflammatory activity on mouse type II collagen arthritis as Paw swelling* of all animals in each group on day 44 at intraperitoneal dose of 15 mg/kg; assay type: functional; outline: as §1
[11] = test system: Mus musculus; experiment: Tested for antiinflammatory activity on mouse type II collagen arthritis as Paw swelling* of all animals in each group on day 37 at intraperitoneal dose of 15 mg/kg; assay type: functional; outline: as §1
[12] = test system: Mus musculus; experiment: Incidence of disease(mouse type II collagen arthritis) was scored as the percentage of animals within each experimental group that exhibited joint or limb inflammation on day 37 at intraperitoneal of dose 15 mg/kg; assay type: functional; outline: as §2
[13] = test system: Mus musculus; experiment: Tested for antiinflammatory activity on mouse type II collagen arthritis as Paw swelling* of all animals in each group on day 30 at intraperitoneal dose of 15 mg/kg; assay type: functional; outline: as §1
[14] = Concentration required to inhibit the growth of chang liver cells; assay type: functional; settings: Homo sapiens
[15] = test system: L1210; experiment: Concentration required to inhibit the growth of L1210 cells; assay type: functional, cell-based; settings: Mus musculus
[16] = test system: Mus musculus; experiment: Tested for antiinflammatory activity on mouse type II collagen arthritis as Paw swelling* of all animals in each group on day 37 at intraperitoneal dose of 10 mg/kg; assay type: functional; outline: as §1
[17] = test system: Mus musculus; experiment: Incidence of disease(mouse type II collagen arthritis) was scored as the percentage of animals within each experimental group that exhibited joint or limb inflammation on day 44 at intraperitoneal of dose 10 mg/kg; assay type: functional; outline: as §2
[18] = test system: Mus musculus; experiment: Incidence of disease(mouse type II collagen arthritis) was scored as the percentage of animals within each experimental group that exhibited joint or limb inflammation on day 23 at intraperitoneal dose of 10 mg/kg; assay type: functional; outline: as §2
[19] = test system: Mus musculus; experiment: Incidence of disease(mouse type II collagen arthritis) was scored as the percentage of animals within each experimental group that exhibited joint or limb inflammation on day 23 at intraperitoneal dose of 15 mg/kg; assay type: functional; outline: as §2
[20] = test system: Mus musculus; experiment: Incidence of disease(mouse type II collagen arthritis) was scored as the percentage of animals within each experimental group that exhibited joint or limb inflammation on day 30 at intraperitoneal of dose 15 mg/kg; assay type: functional; outline: as §2
[21] = test system: Mus musculus; experiment: Incidence of disease(mouse type II collagen arthritis) was scored as the percentage of animals within each experimental group that exhibited joint or limb inflammation on day 30 at intraperitoneal of dose 10 mg/kg; assay type: functional; outline: as §2
[22] = test system: Mus musculus; experiment: Tested for antiinflammatory activity on mouse type II collagen arthritis as Paw swelling* of all animals in each group on day 44 at intraperitoneal dose of 10 mg/kg; assay type: functional; outline: as §1
[23] = test system: Mus musculus; experiment: Tested for antiinflammatory activity on mouse type II collagen arthritis as Paw swelling* of all animals in each group on day 23 at intraperitoneal dose of 15 mg/kg; assay type: functional; outline: as §1
[24] = test system: Mus musculus; experiment: Incidence of disease(mouse type II collagen arthritis) was scored as the percentage of animals within each experimental group that exhibited joint or limb inflammation on day 44 at intraperitoneal of dose 15 mg/kg; assay type: functional; outline: as §2
[25] = test system: Mus musculus; experiment: Incidence of disease(mouse type II collagen arthritis) was scored as the percentage of animals within each experimental group that exhibited joint or limb inflammation on day 37 at intraperitoneal of dose 10 mg/kg; assay type: functional; outline: as §2
[26] = test system: Mus musculus; experiment: Tested for antiinflammatory activity on mouse type II collagen arthritis as Paw swelling* of all animals in each group on day 23 at intraperitoneal dose of 10 mg/kg; assay type: functional; outline: as §1

Compound: Nc1nc(N)c2nc(CCc3ccc(C(=O)NC(CCC(=O)O)C(=O)O)nc3)cnc2n1 (stereo unspecified)
Paw swelling [1]: Three animals died
Paw swelling [2]: 2.07 mm
Animals [3]: Three animals died
Animals [4]: 0%
Animals [5]: 0%
Paw swelling [6]: 2.14 mm
Animals [7]: 0%
Paw swelling [8]: 2.11 mm

pIC50 [15]: 8.43
Compound: CCC(Cc1cnc2nc(N)nc(N)c2n1)c1ccc(C(=O)NC(CCC(=O)O)C(=O)O)s1 (stereo unspecified)
Paw swelling [9]: 2.15 mm
Paw swelling [10]: 2.26 mm
Paw swelling [11]: 2.21 mm
Animals [12]: 12%
Paw swelling [13]: 2.17 mm
pIC50 [14]: 8.80
Paw swelling [16]: 2.23 mm
Animals [17]: 38%
Animals [18]: 0%
Animals [19]: 0%
Animals [20]: 0%
Animals [21]: 0%
Paw swelling [22]: 2.25 mm
Paw swelling [23]: 2.15 mm
Animals [24]: 12%
Animals [25]: 25%
Paw swelling [26]: 2.13 mm
